Assay results gathered from unrelated publications.
Target: Serine/threonine-protein kinase D1 (PRKD1, Homo sapiens, UniProt Q15139)

SMILES	assay	setting	endpoint	result
CC/C(=N\NC(=O)NCc1cccc(O)c1)c1ccc(O)c(C)c1O	enzyme activity, inhibitor	0.1 µM	inhibition	-0.2%
Cc1cc(NC(=O)c2cccc3cc(-c4cccc5[nH]nc(N)c45)ccc23)ccc1F	enzyme activity, inhibitor	0.1 µM	activity vs control	76%
CC(C)(C)c1nc(-c2cccc(NS(=O)(=O)c3c(F)cccc3F)c2F)c(-c2ccnc(N)n2)s1	enzyme activity, inhibitor, radiometric	1 µM	remaining activity	33%
Cc1ccc(NC(=O)c2ccc(C)c(C(F)(F)F)c2)cc1C#Cc1nn(C2CCC(O)CC2)c2ncnc(N)c12 (stereo not shown)	cell-free assay	10 µM	remaining signal	91%
CCCS(=O)(=O)Nc1ccc(F)c(C(=O)c2c[nH]c3ncc(-c4ccc(Cl)cc4)cc23)c1F	enzyme activity, inhibitor	1 µM	inhibition	< 10%
CCOc1cc(-c2nncn2C)ccc1Nc1ncc2cc(C)nc(NCC(C)(C)C)c2n1	enzyme activity, inhibitor, FRET	1 µM	inhibition	37%
Cc1cnc(NC2CCOCC2)nc1-n1cnc(C(=O)NC(CN)c2cc(F)cc(Cl)c2)c1 (stereo not shown)	enzyme activity, inhibitor, radiometric	1 µM	remaining activity	0%
CN(c1ncccc1CNc1nc(Nc2ccc3c(c2)CC(=O)N3)ncc1C(F)(F)F)S(C)(=O)=O	enzyme activity, inhibitor	1 µM	inhibition	49%
CN([C@@H]1CCc2c(CC(=O)O)c3ccccc3n2C1)S(=O)(=O)c1ccc(F)cc1	cell-free assay, competition with immobilised ligand	1 µM	remaining binding	100%
Cc1ncc([N+](=O)[O-])n1C(=NO)c1ccccc1C(F)(F)F	enzyme activity, inhibitor	10 µM	inhibition	7.69%
CCCCN(CCCC)C(=O)CN1C[C@H](c2cc(OC)c3c(c2)OCO3)[C@@H](C(=O)O)[C@@H]1CC(C)(C)CCC	cell-free assay, competition with immobilised ligand	1 µM	remaining binding	79.4%
CCN(CC)CCNC(=O)c1c(C)[nH]c(/C=C2\C(=O)Nc3ccc(F)cc32)c1C	cell-free assay	0.5 µM	remaining signal	20%
Cn1cncc1C1=CN(c2ncnc3[nH]cnc23)CCS1	enzyme activity, inhibitor, radiometric	2 µM	inhibition	89.2%
FC(F)(F)Oc1cccc(-c2cnc3ccc(-c4ccncc4)nn23)c1	enzyme activity, inhibitor, radiometric	5 µM	activity vs control	158%
CC(=O)N1CCC(c2ccc(C(=O)NC3=NCCN3)cc2C(F)(F)F)CC1	cell-free assay, competition with immobilised ligand	1 µM	remaining binding	100%
Nc1nc(Nc2ccccc2)sc1C(=O)c1c(F)cccc1F	enzyme activity, inhibitor	10 µM	remaining activity	46%
Cc1c(C(=O)O)cc(-c2ccc(C3CCNCC3)cc2)c2ccc(-c3ccc(C(F)(F)F)cc3)cc12	binding, competition with immobilised ligand	1 µM	remaining binding	100%

SMILES	assay	setting	endpoint	result
N#CCCc1ccc2c(c1)-c1[nH]c3ccc([N+](=O)[O-])cc3c1CC(=O)N2	cell-free assay	0.5 µM	remaining signal	87.5%
COc1cc2ncnc(Nc3ccc(Oc4ccccc4)cc3C)c2cc1OC	enzyme activity, inhibitor	1 µM	inhibition	8%
Cn1cnc(Br)c1C1=CN(c2ncnc3[nH]cnc23)CCS1	enzyme activity, inhibitor, radiometric	2 µM	inhibition	91.4%
CC(C)(O)c1cncc(-c2nc3ccc(F)cc3n2C2CC2)c1	cell-free assay, competition with immobilised ligand	1 µM	remaining binding	100%
O=C(Nc1cnn(-c2csc(C(=O)NC3COC3)c2)c1)Nc1c(F)cccc1Cl	enzyme activity, inhibitor	5 µM	remaining activity	90.7%
CCCOc1ccc(OC)c(F)c1C(=O)c1ccc(C(=O)N[C@@H]2CNC[C@H]2NC(=O)c2ccc3[nH]ncc3c2)cc1	enzyme activity, inhibitor	10 µM	remaining activity	53%
CNC(=O)c1cc(Oc2ccc(NC(=O)Nc3ccc(Cl)c(C(F)(F)F)c3)cc2)ccn1	enzyme activity, inhibitor	10 µM	inhibition	13%
Cc1ccc(C(=O)Nc2ccc(CN3CCN(C)CC3)c(C(F)(F)F)c2)cc1C#Cc1cnc2cccnn12	enzyme activity, inhibitor	23.5 nM	remaining activity	91%
O=C(N[C@H]1CCCCC/C=C\C2C[C@@]2(C(=O)O)NC(=O)[C@@H]2C[C@@H](Oc3ccncc3)CN2C1=O)OC1CCCC1 (stereo partly shown)	binding, competition with immobilised ligand	1 µM	remaining binding	96%
c1ccc(CNc2nc(N3CCOc4ccccc43)nc3c2CCCC3)cc1	target engagement in cells, inhibitor, chemoproteomics	20 mM	inhibition	-8.8%
FC(F)c1nc2ccccc2n1-c1nc(N2CCOCC2)nc(N2CCOCC2)n1	enzyme activity, inhibitor	10 µM	remaining activity	96%
Cc1ccc(Nc2nccc(N(C)c3ccc4c(C)n(C)nc4c3)n2)cc1S(N)(=O)=O	enzyme activity, inhibitor	10 µM	inhibition	23%
C[C@@H]1CCN(C(=O)CC#N)C[C@@H]1N(C)c1ncnc2[nH]ccc12	cell-free assay, inhibitor	0.5 µM	remaining signal	97.3%
O=C(Nc1ccc(Oc2ccc(F)cc2)cc1)N1CCc2ncccc2[C@H]1c1ccc(F)cc1	cell-free assay, competition with immobilised ligand	1 µM	remaining binding	94%
COc1cc(Cl)c(C(=O)N[C@@H](CN[C@H]2CC[C@@H](N)CC2)Cc2ccc(C#N)cc2)cc1-c1ccc(CN[C@H](C)c2ccc(C)cc2)o1	enzyme activity, inhibitor	1 µM	remaining activity	99%
CC(C)CC(=O)N1CCc2nc(-c3ccc(Br)cc3)nc(N(C)Cc3ccccc3)c2C1	cell-free assay, competition with immobilised ligand	0.1 µM	remaining binding	87%
Cn1c2ccccc2c2c3c(c4c5ccccc5n(CCC#N)c4c21)CNC3=O	cell-free assay	0.5 µM	remaining signal	17.3%
